The subject of test [1] is Human betaherpesvirus 5. Nature of the test: Antiviral activity against human cytomegalovirus AD169 in human HFF assessed as reduction of viral attachment to fibroblast after 2 hrs at 37 degC. The class given is functional, organism-based.
Test [2] deals with Human betaherpesvirus 5. Nature of the test: Antiviral activity against human cytomegalovirus AD169 infected in human HFF assessed as inhibition of plaque formation by plaque reduction assay. Type of test: functional, organism-based. The note with it: Human betaherpesvirus 5, AD169. A digest of the protocol:
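Plaque reduction against AD169 in HFF. EC50 is the concentration giving 50% inhibition of plaque formation, reported as mean ± SD of at least three independent experiments run in duplicate.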
Background: Plaque reduction counts the foci of infection that form in a cell layer.

Test [3] can be described thus: Selectivity index, ratio of CC50 for human HFF to EC50 for human cytomegalovirus AD169. A digest of the protocol:
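Selectivity index is CC50 from the HFF MTT assay divided by EC50 from the AD169 plaque reduction assay in HFF.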

The nature of test [4]: Inhibition of human cytomegalovirus DNA polymerase catalytic subunit UL54 assessed as incorporation of [3H]dTTP. Details: species or system Human betaherpesvirus 5. The method, boiled down:
(§1)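 Filter-based assay with purified baculovirus-expressed UL54 catalytic subunit, alone or with UL44 accessory subunit. Incorporation of [3H]dTTP into poly(dA)-oligo(dT)12-18 template-primer was measured across serial compound dilutions, with FOS as control. Means ± standard deviations from four independent experiments.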

A short description of test [5]: Inhibition of human cytomegalovirus DNA polymerase catalytic subunit UL54/UL44 assessed as incorporation of [3H]dTTP. Further details: species or system Human betaherpesvirus 5. A digest of the protocol:
as §1

In test [6] the test system is Human betaherpesvirus 5. Nature of the test: Antiviral activity against human cytomegalovirus AD169 infected in human HFF assessed as virus yield reduction. The note with it: Human betaherpesvirus 5, AD169. The class given is functional, organism-based.
The subject of test [7] is Human betaherpesvirus 5. Nature of the test: Antiviral activity against 1 MOI human cytomegalovirus AD169 infected in human HFF assessed as virus yield reduction by yield reduction assay. The class given is functional, organism-based. The note with it: Human betaherpesvirus 5, AD169.
Test [8] deals with Human betaherpesvirus 5. Put plainly: Antiviral activity against 0.1 MOI human cytomegalovirus AD169 infected in human HFF assessed as inhibition of immediate early phase UL122 mRNA expression after 16 hrs by RT-PCR analysis. Type of test: functional, organism-based. The method, boiled down: (§2)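 HFF seeded at 6×10^5 per well, infected with AD169 at MOI 0.1 PFU/cell, then given 50 µM drug or 0.2% DMSO. ActD 5 µg/ml, CHX 75 µg/ml and FOS 750 µM served as IE, E and L transcription controls. Total RNA was taken at 16 and 48 h p.i.; 1 µg was reverse-transcribed with random hexamers and MuLV RT. PCR used UL122/UL123 (IE), UL54/UL84 (E) and UL55/UL75 (L) primers with a β-actin control, and products were read on ethidium bromide agarose gels.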

Test [9] relates to Human betaherpesvirus 5. Put plainly: Antiviral activity against 0.1 MOI human cytomegalovirus AD169 infected in human HFF assessed as inhibition of immediate early phase UL123 mRNA expression after 16 hrs by RT-PCR analysis. Type of test: functional, organism-based. The method, boiled down: as §2
Test [10] deals with Human betaherpesvirus 5. Put plainly: Antiviral activity against 0.1 MOI human cytomegalovirus AD169 infected in human HFF assessed as inhibition of immediate early phase P72 protein expression after 24 hrs by Western blot analysis. Type of test: functional, organism-based. The method, boiled down:
(§3)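 HFF infected with HCMV AD169 at MOI 0.1 PFU/cell, treated with 50 µM compound or 0.2% DMSO. ActD 5 µg/ml, CHX 75 µg/ml and FOS 750 µM served as controls. Harvests at 24, 48 and 72 h p.i. were lysed in NP-40 buffer, then SDS-PAGE and PVDF blotting. Probes were anti-IE1/IE2 (p72/p86) MAb or anti-UL55, then HRP secondary and ECL. β-actin reprobe was the internal control.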

Test [11] has as its system Human betaherpesvirus 5. Nature of the test: Antiviral activity against 0.1 MOI human cytomegalovirus AD169 infected in human HFF assessed as inhibition of immediate early phase P86 protein expression after 24 hrs by Western blot analysis. Type of test: functional, organism-based. A digest of the protocol: as §3
Test [12] relates to Human betaherpesvirus 5. Put plainly: Antiviral activity against 0.1 MOI human cytomegalovirus AD169 infected in human HFF assessed as inhibition of late phase UL55 protein expression after 72 hrs of infection by Western blot analysis. Type of test: functional, organism-based. A digest of the protocol:
as §3
Background: In western blotting, separated proteins are transferred to a membrane and probed.

Test [13] has as its system Human betaherpesvirus 5. Put plainly: Antiviral activity against 0.1 MOI human cytomegalovirus AD169 infected in human U373-MG cells expressing UL54-EGFP reporter assessed as inhibition of EGFP expression after 48 hrs of infection by confocal fluorescence microscopy. Type of test: functional, organism-based. The note with it: U-373MG ATCC. A digest of the protocol:
(§4)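 Stable U373-MG reporter cells were seeded on coverslips at 3×10^5 per well and infected with AD169 at MOI 0.1 or 0.5. They were then treated with 50 µM drug, 5 µM fomivirsen (also given 1 h before and during infection) or 0.2% DMSO. At 48 h p.i. cells were fixed in 4% paraformaldehyde for 15 min, and EGFP-positive cells were counted by confocal microscopy at 20×.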

Test [14] has as its system Human betaherpesvirus 5. Nature of the test: Antiviral activity against 0.1 MOI human cytomegalovirus AD169 infected in human U373-MG cells expressing UL112/113-EGFP reporter assessed as inhibition of EGFP expression after 48 hrs of infection by confocal fluorescence microscopy. The class given is functional, organism-based. The note with it: U-373MG ATCC. A digest of the protocol: as §4

Test [15] has as its system Human betaherpesvirus 5. Nature of the test: Antiviral activity against 0.5 MOI human cytomegalovirus AD169 infected in human U373-MG cells expressing UL54-EGFP reporter assessed as inhibition of EGFP expression after 48 hrs of infection by confocal fluorescence microscopy. Type of test: functional, organism-based. Particulars: U-373MG ATCC. The method, boiled down:
as §4

Test [16] deals with Human betaherpesvirus 5. Nature of the test: Antiviral activity against 0.5 MOI human cytomegalovirus AD169 infected in human U373-MG cells expressing UL112/113-EGFP reporter assessed as inhibition of EGFP expression after 48 hrs of infection by confocal fluorescence microscopy. Type of test: functional, organism-based. The note with it: U-373MG ATCC. The method, boiled down:
as §4

Test [17] concerns Human betaherpesvirus 5. Put plainly: Antiviral activity against 0.1 MOI human cytomegalovirus AD169 infected in human HFF assessed as virus yield reduction by yield reduction assay. Type of test: functional, organism-based. Particulars: Human betaherpesvirus 5, AD169.
Test [18] deals with Human betaherpesvirus 5. Put plainly: Antiviral activity against 0.01 MOI human cytomegalovirus AD169 infected in human HFF assessed as virus yield reduction by yield reduction assay. The note with it: Human betaherpesvirus 5, AD169. Type of test: functional, organism-based.
The test system of test [19] is Human betaherpesvirus 5. Put plainly: Antiviral activity against human cytomegalovirus AD169 in human HFF assessed as reduction of viral attachment to fibroblast at 4 degC. The class given is functional, organism-based. A digest of the protocol:
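Prechilled HFF monolayers received 100 PFU AD169 together with graded compound or heparin control for 2 or 4 h at 4°C. Cells were washed with cold PBS, overlaid with compound-free 0.6% methylcellulose medium and kept 10 days at 37°C. Plaques were stained with crystal violet and counted. Three experiments were run in duplicate; mean ± SD.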

Test [20] concerns Human betaherpesvirus 5. Nature of the test: Antiviral activity against human cytomegalovirus AD169 in human HFF assessed as reduction of viral entry into fibroblast after 2 hrs at 37 degC. Particulars: Human betaherpesvirus 5, AD169, 2 h.
Test [21] has as its system Human betaherpesvirus 5. Nature of the test: Antiviral activity against 1 MOI human cytomegalovirus AD169 infected in human HFF assessed as inhibition of viral replication up to 30 hrs post infection.
Test [22] relates to Human betaherpesvirus 5. Put plainly: Antiviral activity against 0.1 MOI human cytomegalovirus AD169 infected in human HFF assessed as inhibition of early phase UL54 mRNA expression after 16 hrs by RT-PCR analysis.
Test [23] deals with Human betaherpesvirus 5. Put plainly: Antiviral activity against 0.1 MOI human cytomegalovirus AD169 infected in human HFF assessed as inhibition of early phase UL84 mRNA expression after 16 hrs by RT-PCR analysis.
Test [24] has as its system Human betaherpesvirus 5. Nature of the test: Antiviral activity against 0.1 MOI human cytomegalovirus AD169 infected in human cells expressing UL54-EGFP reporter assessed as inhibition of IE2 transactivating activity after 48 hrs of infection by confocal fluorescence microscopy.
Test [25] deals with Human betaherpesvirus 5. Put plainly: Antiviral activity against 0.1 MOI human cytomegalovirus AD169 infected in human cells expressing UL112/113-EGFP reporter assessed as inhibition of IE2 transactivating activity after 48 hrs of infection by confocal fluorescence microscopy.

Activity calls are given as the source filed them. No cut-off for these calls is given here. Where only a bound is given, the exact number is not on record here.

The record followed here is ChEMBL document CHEMBL1255448, “The 6-aminoquinolone WC5 inhibits human cytomegalovirus replication at an early stage by interfering with the transactivating activity of viral immediate-early 2 protein” (Antimicrob Agents Chemother, 2010).

As to `Cc1cn([C@H]2C[C@H](OP(O)(=S)OC[C@H]3O[C@@H](n4ccc(N)nc4=O)C[C@@H]3OP(O)(=S)OC[C@H]3O[C@@H](n4cnc5c(=O)[nH]c(N)nc54)C[C@@H]3OP(O)(=S)OC[C@H]3O[C@@H](n4cc(C)c(=O)[nH]c4=O)C[C@@H]3OP(O)(=S)OC[C@H]3O[C@@H](n4ccc(N)nc4=O)C[C@@H]3OP(O)(=S)OC[C@H]3O[C@@H](N4C(=O)C5N=CNC5N=C4N)C[C@@H]3OP(O)(=S)OC[C@H]3O[C@@H](n4cc(C)c(=O)[nH]c4=O)C[C@@H]3OP(O)(=S)OC[C@H]3O[C@@H](n4cc(C)c(=O)[nH]c4=O)C[C@@H]3OP(O)(=S)OC[C@H]3O[C@@H](n4cc(C)c(=O)[nH]c4=O)C[C@@H]3OP(O)(=S)OC[C@H]3O[C@@H](n4cc(C)c(=O)[nH]c4=O)C[C@@H]3OP(O)(=S)OC[C@H]3O[C@@H](N4C=NC5C(=O)NC(N)=NC54)C[C@@H]3OP(O)(=S)OC[C@H]3O[C@@H](n4cc(C)c(=O)[nH]c4=O)C[C@@H]3OP(O)(=S)OC[C@H]3O[C@@H](n4ccc(N)nc4=O)C[C@@H]3OP(O)(=S)OC[C@H]3O[C@@H](N4C=NC5C(=O)NC(N)=NC54)C[C@@H]3OP(O)(=S)OC[C@H]3O[C@@H](n4cc(C)c(=O)[nH]c4=O)C[C@@H]3OP(O)(=S)OC[C@H]3O[C@@H](n4cc(C)c(=O)[nH]c4=O)C[C@@H]3OP(O)(=S)OC[C@H]3O[C@@H](n4cc(C)c(=O)[nH]c4=O)C[C@@H]3OP(O)(=S)OC[C@H]3O[C@@H](n4cc(C)c(=O)[nH]c4=O)C[C@@H]3OP(O)(=S)OC[C@H]3O[C@@H](n4cnc5c(=O)[nH]c(N)nc54)C[C@@H]3OP(O)(=S)OC[C@H]3O[C@@H](n4cc(C)c(=O)[nH]c4=O)C[C@@H]3OP(O)(=S)OC[C@H]3O[C@@H](n4ccc(N)nc4=O)C[C@@H]3OP(O)(=S)OC[C@H]3O[C@@H](N4C=NC5C(=O)NC(N)=NC54)C[C@@H]3OP(O)(=S)OC[C@H]3O[C@@H](n4cc(C)c(=O)[nH]c4=O)C[C@@H]3OP(O)(=S)OC[C@H]3O[C@@H](n4cc(C)c(=O)[nH]c4=O)C[C@@H]3O)[C@@H](CO)O2)c(=O)[nH]c1=O` (stereo not given in full), the result in test [1] was Active.

In the case of `Nc1cc2c(=O)c(C(=O)O)cn(C3CC3)c2cc1N1CCN(c2ccccn2)CC1`, the EC50 in test [2] was 900 nM; in test [6], 8.6 µM; in test [20], more than 25 µM. In test [3], the “Selectivity Index” value is on record as 479. For the same compound, the IC50 in test [4] and in [5] was more than 100 µM throughout. The EC90 in test [7] worked out at 51.9 µM; in [17], 34.7 µM; in test [18] it was 8.5 µM. Besides, the inhibition entry in test [8], in test [9], in [10] and in test [11] was “inactive” throughout. Further, the inhibition entry in [12], in [13], in test [14], in test [15], in [16] and in test [22] was “Active” throughout. Moreover, the inhibition result in test [23], in test [24] and in test [25] was “Active” throughout. In addition, the outcome in [19] was inactive. Moreover, in test [21], the result was Active.

As a reminder, the EC50 is the concentration giving half of the maximal effect. The IC50 is the concentration needed to halve the response being measured. The term EC90 denotes the point of the concentration-response curve where the effect stands at 90%.
